Measurements as given in ChEMBL document CHEMBL4725434, “Discovery of Selective, Covalent FGFR4 Inhibitors with Antitumor Activity in Models of Hepatocellular Carcinoma” (ACS Med Chem Lett, 2020).
The source made the active and inactive calls. The rule behind the calls is not given here.

Columns and labels:
Hep 3B2 = assay: Antitumor activity against human Hep3B cells xenografted in SCID mouse orthotopic model assessed as inhibition of tumor regression at 100 mg/kg, po bid measured after 28 days relative to control; details: time 28.0 day
[1] = AUC in mouse at 10 mg/kg, po; type: ADME, organism-based; design: dose 10 mg/kg; details: in vivo
[2] = Half life in mouse at 3 mg/kg, iv; type: ADME, organism-based; details: in vivo
FGFR4 (Homo sapiens) = assay: In vivo receptor occupancy at FGFR4 in human Huh7 cells xenografted SCID mouse orthotopic model at 100 mg/kg, po qd after 10 hrs relative to control
[3] = Half life in cynomolgus monkey at 10 mg/kg, po; type: ADME, organism-based, Macaca fascicularis; details: in vivo
[4] = Oral bioavailability in mouse at 10 mg/kg; type: ADME, organism-based; details: in vivo
[5] = Volume of distribution at steady state in mouse at 3 mg/kg, iv; type: ADME, organism-based; details: in vivo, read-out: Vdss
Huh-7 [6] = assay: Antitumor activity against human Huh7 cells xenografted in po dosed SCID mouse sorafenib-resistance established model assessed as tumor regression measured after 11 days relative to untreated control; type: functional, organism-based; details: time 11.0 day
Procedure, shortened: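 Huh7 tumors grown subcutaneously in SCID mice were made sorafenib-resistant by oral sorafenib at 100 mg/kg daily for […]. Oral dosing was then given at 10, 30 or 100 mg/kg BID for 11 days. Sorafenib 100 mg/kg once daily was the comparator arm. Read-out was tumor growth as %ΔT/ΔC.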

[7] = Volume of distribution at steady state in cynomolgus monkey at 3 mg/kg, iv; type: ADME, organism-based, Macaca fascicularis; details: in vivo, read-out: Vdss
[8] = AUC in rat at 10 mg/kg, po; type: ADME, organism-based; design: dose 10 mg/kg; details: in vivo
[9] = AUC in cynomolgus monkey at 10 mg/kg, po; type: ADME, organism-based, Macaca fascicularis; design: dose 10 mg/kg; details: in vivo
[10] = Oral bioavailability in rat 10 mg/kg; type: ADME, organism-based; details: in vivo
[11] = Half life in cynomolgus monkey at 3 mg/kg, iv; type: ADME, organism-based, Macaca fascicularis; details: in vivo
[12] = Clearance in rat at 3 mg/kg, iv; type: ADME, organism-based; details: in vivo
[13] = Half life in rat at 10 mg/kg, po; type: ADME, organism-based; details: in vivo
[14] = AUC in rat at 3 mg/kg, iv; type: ADME, organism-based; design: dose 3 mg/kg; details: in vivo
[15] = Clearance in cynomolgus monkey at 3 mg/kg, iv; type: ADME, organism-based, Macaca fascicularis; details: in vivo
[16] = Cmax in rat at 10 mg/kg, po; type: ADME, organism-based; design: route oral, dose 10 mg/kg; details: in vivo
[17] = Volume of distribution at steady state in rat 3 mg/kg, iv; type: ADME, organism-based; details: in vivo, read-out: Vdss
[18] = AUC in cynomolgus monkey at 3 mg/kg, iv; type: ADME, organism-based, Macaca fascicularis; design: dose 3 mg/kg; details: in vivo
[19] = Half life in mouse at 10 mg/kg, po; type: ADME, organism-based; details: in vivo
[20] = Clearance in mouse at 3 mg/kg, iv; type: ADME, organism-based; details: in vivo
[21] = AUC in mouse at 3 mg/kg, iv; type: ADME, organism-based; design: dose 3 mg/kg; details: in vivo
[22] = Cmax in mouse at 10 mg/kg, po; type: ADME, organism-based; design: route oral, dose 10 mg/kg; details: in vivo
Huh-7 [23] = assay: Antitumor activity against human Huh7 cells xenografted in po dosed SCID mouse sorafenib-resistance established model assessed as tumor regression at 100 mg/kg, po bid for 11 days relative to untreated control; details: time 11.0 day
[24] = Half life in rat at 3 mg/kg, iv; type: ADME, organism-based; details: in vivo
Huh-7 [25] = assay: Antitumor activity against human Huh7 cells xenografted in po dosed SCID mouse sorafenib-resistance established model assessed as tumor regression at 30 mg/kg, po bid for 11 days relative to untreated control; details: time 11.0 day
[26] = Oral bioavailability in cynomolgus monkey at 10 mg/kg; type: ADME, organism-based, Macaca fascicularis; details: in vivo

C=CC(=O)N[C@H]1COC[C@H]1Nc1ncc2cc(-c3c(Cl)c(OC)cc(OC)c3Cl)c(=O)n(C)c2n1
Activity (Hep 3B2): Active
AUC [1]: 2960 ng·h/mL
t1/2 [2]: 2.1 h
Activity (FGFR4 (Homo sapiens)): >80%
half-life [3]: 2 h
bioavailability [4]: 20%
Vd [5]: 0.63 L/kg
Activity (Huh-7 [6]): inactive
Vd [7]: 1.1 L/kg
AUC [8]: 2230 ng·h/mL
AUC [9]: 5660 ng·h/mL
bioavailability [10]: 12%
t1/2 [11]: 4.8 h
clearance [12]: 9 mL/min/kg
half-life [13]: 3.2 h
AUC [14]: 5610 ng·h/mL
clearance [15]: 8.4 mL/min/kg
Cmax [16]: 588 ng/mL
Vd [17]: 0.3 L/kg
AUC [18]: 6420 ng·h/mL
half-life [19]: 1.8 h
clearance [20]: 17.2 mL/min/kg
AUC [21]: 2910 ng·h/mL
Cmax [22]: 423 ng/mL
Activity (Huh-7 [23]): Active
t1/2 [24]: 2.1 h
Activity (Huh-7 [25]): Active
bioavailability [26]: 27%
